According to ChEMBL document CHEMBL2346664, “Synthesis, characterization and in vitro anticancer evaluation of novel 1,2,4-triazolin-3-one derivatives” (2013):

Tests used:
Format in all cases: functional
NCI-H522 [1] = test: Growth inhibition of human NCI-H522 cells assessed as cell growth at 10 uM after 48 hrs by sulforhodamine B assay; settings: NCI-H522, 48 h, read-out: Activity
MDA-MB-231 = test: Growth inhibition of human MDA-MB-231 cells assessed as cell growth at 10 '-6 M after 48 hrs by sulforhodamine B assay; settings: MDA-MB-231, 48 h, read-out: Activity
SK-MEL-28 [2] = test: Growth inhibition of human SK-MEL-28 cells assessed as cell growth at 10 '-6 M after 48 hrs by sulforhodamine B assay; settings: SK-MEL-28, 48 h, read-out: Activity
A498 [3] = test: Growth inhibition of human A498 cells assessed as growth inhibition at 10 uM after 48 hrs by sulforhodamine B assay; settings: A498, 48 h, read-out: GI
Method in brief: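 Percent growth inhibition from the single 10^-5 M NCI-60 screen, reported as 100 minus growth percent. Growth percent was measured after 48 h drug exposure at 37 °C, 5% CO2, using TCA fixation, SRB staining and absorbance at 515 nm, against untreated controls and time-zero plates.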

[4] = Growth inhibition of human NCI-ADR-RES cells assessed as growth inhibition at 10 uM after 48 hrs by sulforhodamine B assay; settings: read-out: GI
OVCAR-4 = test: Growth inhibition of human OVCAR4 cells assessed as growth inhibition at 10 uM after 48 hrs by sulforhodamine B assay; settings: OVCAR-4, 48 h, read-out: GI
SK-MEL-28 [5] = test: Growth inhibition of human SK-MEL-28 cells assessed as growth inhibition at 10 uM after 48 hrs by sulforhodamine B assay; settings: SK-MEL-28, 48 h, read-out: GI
Malme-3M = test: Growth inhibition of human MALME-3M cells assessed as growth inhibition at 10 uM after 48 hrs by sulforhodamine B assay; settings: read-out: GI
[6] = Growth inhibition of human HCC2998 cells assessed as growth inhibition at 10 uM after 48 hrs by sulforhodamine B assay; settings: HCC 2998, 48 h, read-out: GI
PC-3 = test: Growth inhibition of human PC3 cells assessed as cell growth at 10 '-4 M after 48 hrs by sulforhodamine B assay; settings: PC-3, 48 h, read-out: Activity
NCI-H460 = test: Growth inhibition of human NCI-H460 cells assessed as cell growth at 10 '-6 M after 48 hrs by sulforhodamine B assay; settings: NCI-H460, 48 h, read-out: Activity
SR = test: Growth inhibition of human SR cells assessed as cell growth at 10 '-6 M after 48 hrs by sulforhodamine B assay; settings: read-out: Activity
MDA-MB-468 = test: Growth inhibition of human MDA-MB-468 cells assessed as cell growth at 10 '-7 M after 48 hrs by sulforhodamine B assay; settings: MDA-MB-468, 48 h, read-out: Activity
T47D = test: Growth inhibition of human T47D cells assessed as cell growth at 10 '-7 M after 48 hrs by sulforhodamine B assay; settings: read-out: Activity
RXF 393 [7] = test: Growth inhibition of human RXF393 cells assessed as cell growth at 10 '-7 M after 48 hrs by sulforhodamine B assay; settings: RXF 393, 48 h, read-out: Activity
A498 [8] = test: Growth inhibition of human A498 cells assessed as cell growth at 10 '-7 M after 48 hrs by sulforhodamine B assay; settings: A498, 48 h, read-out: Activity
Method in brief: (§1)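 Percent growth at each of the five concentrations of the 48 h continuous-exposure NCI SRB screen. Drug stocks were in DMSO at 400× the top final concentration and diluted in medium with gentamicin. Growth was calculated as [(Ti-Tz)/(C-Tz)]×100 when Ti ≥ Tz, or [(Ti-Tz)/Tz]×100 when Ti < Tz. Tz plates were fixed at drug addition; untreated wells served as control. Absorbance was read at 515 nm.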

ACHN [9] = test: Growth inhibition of human ACHN cells assessed as cell growth at 10 '-4 M after 48 hrs by sulforhodamine B assay; settings: read-out: Activity; method in brief: as §1
[10] = Growth inhibition of human NCI-ADR-RES cells assessed as cell growth at 10 '-4 M after 48 hrs by sulforhodamine B assay; settings: read-out: Activity
UACC-62 = test: Growth inhibition of human UACC62 cells assessed as cell growth at 10 '-4 M after 48 hrs by sulforhodamine B assay; settings: UACC-62, 48 h, read-out: Activity
SK-MEL-2 = test: Growth inhibition of human SK-MEL-2 cells assessed as cell growth at 10 '-4 M after 48 hrs by sulforhodamine B assay; settings: SK-MEL-2, 48 h, read-out: Activity
MCF7 = test: Growth inhibition of human MCF7 cells after 48 hrs by sulforhodamine B assay; settings: MCF7, 48 h
Method in brief: (§2)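 NCI 60-cell-line five-dose screen. Cells were plated at 5,000–40,000/well by doubling time and grown 24 h at 37 °C, 5% CO2. Time-zero plates were TCA-fixed. Drug from DMSO stock was tested at 0.01, 0.1, 1, 10 and 100 µM final for 48 h continuous exposure. Read-out was SRB at 515 nm. GI50 is the concentration giving 50% reduction in net protein increase versus untreated control.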

RXF 393 [11] = test: Growth inhibition of human RXF393 cells assessed as cell growth at 10 '-5 M after 48 hrs by sulforhodamine B assay; settings: RXF 393, 48 h, read-out: Activity
ACHN [12] = test: Growth inhibition of human ACHN cells assessed as cell growth at 10 '-5 M after 48 hrs by sulforhodamine B assay; settings: read-out: Activity; method in brief: as §1
IGROV-1 = test: Growth inhibition of human IGROV1 cells after 48 hrs by sulforhodamine B assay; settings: IGROV-1, 48 h; method in brief: as §2
SK-MEL-28 [13] = test: Growth inhibition of human SK-MEL-28 cells after 48 hrs by sulforhodamine B assay; settings: SK-MEL-28, 48 h
LOX IMVI = test: Growth inhibition of human LOXIMVI cells after 48 hrs by sulforhodamine B assay; method in brief: as §2
HOP-92 = test: Growth inhibition of human HOP92 cells assessed as cell growth at 10 '-7 M after 48 hrs by sulforhodamine B assay; settings: HOP-92, 48 h, read-out: Activity
A498 [14] = test: Growth inhibition of human A498 cells assessed as cell growth at 10 '-8 M after 48 hrs by sulforhodamine B assay; settings: A498, 48 h, read-out: Activity; method in brief: as §1
M14 = test: Growth inhibition of human M14 cells assessed as cell growth at 10 '-8 M after 48 hrs by sulforhodamine B assay; settings: M14, 48 h, read-out: Activity
SF-295 = test: Growth inhibition of human SF295 cells assessed as cell growth at 10 '-8 M after 48 hrs by sulforhodamine B assay; settings: SF-295, 48 h, read-out: Activity
NCI-H522 [15] = test: Growth inhibition of human NCI-H522 cells assessed as cell growth at 10 '-8 M after 48 hrs by sulforhodamine B assay; settings: NCI-H522, 48 h, read-out: Activity
[16] = read-out: LD50 (the source's name)

Cc1nn(-c2ccc(Cl)cc2)c(=O)n1CCN1CCOCC1
growth at 10 µM (NCI-H522 [1]): 69%

Cc1cc(=O)oc2cc(OCCn3c(C)nn(-c4ccc(Cl)cc4)c3=O)ccc12
growth at 1 µM (MDA-MB-231): 66% | growth at 1 µM (SK-MEL-28 [2]): 67% | inhibition of growth at 10 µM (A498 [3]): 74.3% | inhibition of growth at 10 µM [4]: 75.3% | inhibition of growth at 10 µM (OVCAR-4): 32.9% | inhibition of growth at 10 µM (SK-MEL-28 [5]): 59.2% | inhibition of growth at 10 µM (Malme-3M): 67.1% | inhibition of growth at 10 µM [6]: 53.3% | growth at 100 µM (PC-3): 34% | growth at 1 µM (NCI-H460): 83% | growth at 1 µM (SR): 29% | growth at 0.1 µM (MDA-MB-468): 90% | growth at 0.1 µM (T47D): 99% | growth at 0.1 µM (RXF 393 [7]): 90% | growth at 0.1 µM (A498 [8]): 76% | growth at 100 µM (ACHN [9]): 25% | growth at 100 µM [10]: 2% | growth at 100 µM (UACC-62): 30% | growth at 100 µM (SK-MEL-2): 14% | GI50 (MCF7): 2700 nM | TGI (MCF7): > 1000 nM | CC50 (MCF7; [16]): > 1000 nM | growth at 10 µM (RXF 393 [11]): 18% | growth at 10 µM (ACHN [12]): 35% | GI50 (IGROV-1): 3500 nM | TGI (IGROV-1): > 1000 nM | GI50 (SK-MEL-28 [13]): 3130 nM | TGI (SK-MEL-28 [13]): > 1000 nM | CC50 (SK-MEL-28 [13]; [16]): > 1000 nM | GI50 (LOX IMVI): 4830 nM | TGI (LOX IMVI): > 1000 nM | CC50 (LOX IMVI; [16]): > 1000 nM | growth at 0.1 µM (HOP-92): 83% | growth at 0.01 µM (A498 [14]): 81% | growth at 0.01 µM (M14): 101% | growth at 0.01 µM (SF-295): 94% | growth at 0.01 µM (NCI-H522 [15]): 100%
